According to ChEMBL document CHEMBL3612036, “Design, Synthesis, and Cardioprotective Effects of N-Mercapto-Based Hydrogen Sulfide Donors” (J Med Chem, 2015):
Activity calls are given as the source filed them. The calls are words filed in the database; no cut-off is given here.

Assays:
[1] = […] peak time for H2S release in pH 7.4 PBS buffer containing 10% THF incubated for 2 hrs at room temperature in presence of cysteine by methylene blue based UV-Vis spectrometry; assay type: physicochemical; conditions: pH 7.4, 2 h
Outline: (§1)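 Donor (30 mM THF stock; 0.1 mM final) was added to PBS (pH 7.4, 50 mM)/THF 9:1 containing the stated thiol, at room temperature for 2 h. 1.0 mL aliquots were taken periodically into methylene blue cocktail (zinc acetate, N,N-dimethyl-p-phenylenediamine in HCl, FeCl3 in HCl) and reacted 15 min. Absorbance was read at 670 nm and H2S quantified against a Na2S calibration curve; peak concentration and peak time were recorded.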

[2] = […] peak time for H2S release in pH 7.4 PBS buffer containing 10% THF incubated for 2 hrs at room temperature in presence of 1 mM GSH by methylene blue based UV-Vis spectrometry; assay type: physicochemical; conditions: pH 7.4, 2 h; outline: as §1
[3] = GSH-induced H2S release assessed as peak H2S level in pH 7.4 PBS buffer containing 10% THF incubated for 2 hrs at room temperature in presence of 1 mM GSH by methylene blue based UV-Vis spectrometry; assay type: physicochemical; conditions: pH 7.4, 2 h; outline: as §1
[4] = GSH-induced H2S release assessed as peak H2S level in pH 7.4 PBS buffer containing 10% THF incubated for 2 hrs at room temperature in presence of cysteine by methylene blue based UV-Vis spectrometry; assay type: physicochemical; conditions: pH 7.4, 2 h; outline: as §1
H9c2 [5] = experiment: Cytoprotective activity against H2O2-induced cell damage in rat H9c2 cells at 160 uM incubated for 1 hr before H2O2 challenge for 5 hrs by CCK8 assay; assay type: functional, cell-based
Outline: (§2)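 H9c2 cells (high-glucose DMEM, 10% FBS, 37 °C, 5% CO2) were preincubated 1 h with test agent, washed with PBS, then exposed to H2O2 (400 μM) for 5 h. Viability was read by CCK-8 (1:10 dilution, 3 h at 37 °C, absorbance 450 nm). The mean OD of 4 wells was expressed as % of control. Experiments were done in triplicate.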

Mus musculus [6] = experiment: Effect on area-at-risk per left ventricle in C57BL6/J mouse model of myocardial ischemia/reperfusion at 50 and 100 ug/kg dosed through direct intracardiac injection at time of reperfusion by TTC staining method; assay type: organism-based, Heart left ventricle; conditions: in vivo, 0.1 mg/kg
Outline: (§3)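 Male C57BL/6J mice, 10–12 weeks old, anesthetised with pentobarbital (50 mg/kg) plus ketamine (60 mg/kg). Left coronary artery occluded with PE-10 tubing for 45 min. Single intracardiac injection at reperfusion; vehicle 0.5% v/v THF in sterile saline. Reperfusion lasted 24 h, then area-at-risk and infarct measured by Evans blue/TTC staining. n = 6–17 per group.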

Mus musculus [7] = experiment: Cardioprotective activity in C57BL6/J mouse model of myocardial ischemia/reperfusion assessed as reduction in infarct size per area-at-risk dosed through direct intracardiac injection at time of reperfusion by TTC staining method; assay type: functional, organism-based; conditions: Myocardium; outline: as §3
H9c2 [8] = experiment: Cytotoxicity against rat H9c2 cells assessed as reduction in cell viability at >80 uM incubated for 1 hr by CCK8 assay; assay type: cell-based; conditions: h9c2, 1 h
Outline: (§4)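 H9c2 cells (high-glucose DMEM, 10% FBS, 37 °C, 5% CO2) were exposed 1 h to donor over 20–160 μM, either alone or with 480 μM cysteine, then washed twice with PBS. Viability was measured by CCK-8 (1:10 dilution, 3 h at 37 °C, absorbance 450 nm). The mean OD of 4 wells was expressed as % of control, in triplicate.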

H9c2 [9] = experiment: Cytotoxicity against rat H9c2 cells assessed as reduction in cell viability at 160 uM in presence of 480 uM cysteine incubated for 1 hr by CCK8 assay; assay type: cell-based; conditions: h9c2, 1 h; outline: as §4
H9c2 [10] = experiment: Cytotoxicity against rat H9c2 cells assessed as reduction in cell viability at <40 uM incubated for 1 hr by CCK8 assay; assay type: cell-based; conditions: h9c2, 1 h; outline: as §4
H9c2 [11] = experiment: Cytoprotective activity against H2O2-induced cell damage in rat H9c2 cells at 160 uM pre-incubated for 1 hr before H2O2 challenge for 5 hrs in presence of 480 uM cysteine by LDH release assay; assay type: functional, cell-based
Outline: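 H9c2 cells at about 70% confluence were preconditioned 1 h with donor plus cysteine (480 μM), then treated with H2O2 (400 μM) for 5 h. Extracellular LDH was measured in supernatant; intracellular LDH in lysate made with 2% Triton X-100 in DMEM. Kit reaction ran 10 min at room temperature, read at 490/600 nm. % release = extracellular/(extracellular+intracellular). Run 4 times.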

[12] = Induction of […] release in pH 7.4 PBS buffer containing 10% THF incubated for 2 hrs at room temperature in presence of 0.5 mM cysteine by methylene blue based UV-Vis spectrometry; assay type: physicochemical; conditions: pH 7.4, 2 h; outline: as §1
[13] = Induction of […] release in pH 7.4 PBS buffer containing 10% THF incubated for 2 hrs at room temperature in presence of 2 mM cysteine by methylene blue based UV-Vis spectrometry; assay type: physicochemical; conditions: pH 7.4, 2 h; outline: as §1
Mus musculus [14] = experiment: Cardioprotective activity in C57BL6/J mouse model of myocardial ischemia/reperfusion assessed as reduction in infarct size per area-at-risk at 100 ug/kg dosed through direct intracardiac injection at time of reperfusion by TTC staining method; assay type: functional; conditions: Myocardium; outline: as §3
H9c2 [15] = experiment: Cytoprotective activity against H2O2-induced cell damage in rat H9c2 cells assessed as reduction in mitochondrial membrane potential loss at 160 uM pre-incubated for 1 hr before H2O2 challenge for 5 hrs in presence of 480 uM cysteine by Rh123 dye based fluorescent microscopy; assay type: functional
Outline: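 H9c2 cells were grown in high-glucose DMEM with 10% FBS at 37 °C, 5% CO2. They were pretreated 1 h with donor plus cysteine (480 μM), then given H2O2 (400 μM) for 5 h. Rh123 (10 mg/L) was added for 15 min at 37 °C. Fluorescence microscopy gave mean Rh123 intensity from four random fields.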

H9c2 [16] = experiment: Cytoprotective activity against H2O2-induced cell damage in rat H9c2 cells at 480 uM incubated for 1 hr before H2O2 challenge for 5 hrs by CCK8 assay; assay type: functional, cell-based; outline: as §2

For O=C(NSC(=O)C1CCCC1)c1ccccc1, the Time [1] was 60 min, the Time [2] was 65 min and the Activity [3] was 49.9 µM. For the same compound, the Activity [4] was 40.9 µM.

In the case of Cc1ccc(C(=O)SNC(=O)Nc2ccccc2)cc1, the Time [1] is reported as 105 min, the Time [2] is reported as 130 min and the Activity [3] is reported as 20 µM. The Activity [4] was 16.5 µM.

CC(=O)NSC(=O)c1ccccc1 gave a Time [1] of 45 min, a Time [2] of 50 min and an Activity [3] of 58.3 µM. The Activity [4] was 46.4 µM.

With NC(=O)c1ccccc1 the Activity (H9c2 [5]) was “inactive”.

Compound Cc1cccc(C(=O)SNC(=O)c2ccccc2)c1 has a Time [1] of 55 min, a Time [2] of 65 min and an Activity [3] of 39.3 µM. For the same compound, the Activity [4] was 49.3 µM.

In the case of COC(=O)c1ccc(C(=O)SNC(=O)c2ccccc2)cc1, the Time [1] is reported as 50 min, the Time [2] is reported as 55 min and the Activity [3] is reported as 36 µM. For the same compound, the Activity [4] was 38.8 µM.

Work on O=C(NSC(=O)c1ccc(C(F)(F)F)cc1)c1ccccc1 yielded a Time [1] of 45 min, a Time [2] of 60 min and an Activity [3] of 28.1 µM. For the same compound, the Activity [4] was 48.3 µM.

For COc1ccc(C(=O)SNC(=O)Nc2ccccc2)cc1, the Time [1] was 105 min, the Time [2] was 120 min and the Activity [3] was 26.4 µM. For the same compound, the Activity [4] was 14.1 µM.

Compound O=C(Cc1ccccc1)SNC(=O)c1ccccc1 has a Time [1] of 50 min, a Time [2] of 60 min and an Activity [3] of 47.5 µM. The Activity [4] was 33.4 µM.

O=C(NSC(=O)c1ccc(Cl)cc1)Nc1ccccc1 gave a Time [1] of 95 min, a Time [2] of 120 min and an Activity [3] of 24.9 µM. For the same compound, the Activity [4] was 18.2 µM.

Work on Cc1ccccc1C(=O)NSC(=O)c1ccccc1 yielded a Time [1] of 55 min, a Time [2] of 65 min and an Activity [3] of 57.6 µM. The Activity [4] was 51.4 µM.

With CCC(=O)NSC(=O)c1ccccc1 the Time [1] was 55 min, the Time [2] was 60 min and the Activity [3] was 54.1 µM. The Activity [4] was 44.1 µM.

Work on CC(=O)SNC(=O)c1ccccc1 yielded a Time [1] of 60 min, a Time [2] of 70 min and an Activity [3] of 63.1 µM. For the same compound, the Activity [4] was 48.4 µM.

For CN(C)c1ccc(C(=O)SNC(=O)c2ccccc2)cc1, the Time [1] was 65 min, the Time [2] was 80 min and the Activity [3] was 7.6 µM. The Activity [4] was 19.5 µM.

With O=C(NSC(=O)c1cccc(Cl)c1)c1ccccc1 the Time [1] was 50 min, the Time [2] was 60 min and the Activity [3] was 31.3 µM. For the same compound, the Activity [4] was 49.4 µM.

For O=C(NSC(=O)c1ccccc1)c1ccc(F)cc1, the Time [1] was 55 min, the Time [2] was 65 min and the Activity [3] was 43.3 µM. The Activity [4] was 38.5 µM.

Cc1ccccc1C(=O)SNC(=O)c1ccccc1 gave a Time [1] of 60 min, a Time [2] of 70 min and an Activity [3] of 19.8 µM. It also gave an Activity [4] of 29.4 µM.

Work on CC(=O)Oc1ccccc1C(=O)NSC(=O)c1ccccc1 yielded a Time [1] of 60 min, a Time [2] of 60 min and an Activity [3] of 44.5 µM. For the same compound, the Activity [4] was 35.1 µM.

In the case of O=C(NSC(=O)c1ccccc1)c1cccc(Cl)c1, the Time [1] is reported as 60 min, the Time [2] is reported as 70 min and the Activity [3] is reported as 29.9 µM. For the same compound, the Activity [4] was 25.2 µM.

CC(C)C(=O)SNC(=O)c1ccccc1 showed a Time [1] of 65 min, a Time [2] of 70 min and an Activity [3] of 58.4 µM. For the same compound, the Activity [4] was 40.7 µM.

Compound Cc1ccc(NC(=O)NSC(=O)c2ccccc2)cc1 has a Time [1] of 90 min, a Time [2] of 130 min and an Activity [3] of 27.4 µM. The Activity [4] was 21.8 µM.

For CC(C)(C)C(=O)SNC(=O)c1ccccc1, the Time [1] was 80 min, the Time [2] was 90 min and the Activity [3] was 48.1 µM. It also gave an Activity [4] of 37.5 µM.

COc1ccccc1C(=O)SNC(=O)c1ccccc1 gave a Time [1] of 60 min, a Time [2] of 80 min and an Activity [3] of 34 µM. The Activity [4] was 29 µM.

For O=C(NSC(=O)C1CCCCC1)c1ccccc1, the Time [1] was 65 min, the Time [2] was 80 min and the Activity [3] was 68.2 µM. It also gave an Activity [4] of 48.1 µM.

For CCCC(=O)NSC(=O)c1ccccc1, the Time [1] was 60 min, the Time [2] was 60 min and the Activity [3] was 58.3 µM. For the same compound, the Activity [4] was 45.9 µM.

O=C(NSC(=O)c1ccccc1)Nc1ccc(Cl)cc1 gave a Time [1] of 110 min, a Time [2] of 120 min and an Activity [3] of 20.9 µM. The Activity [4] was 10.7 µM.

Work on O=C(NSC(=O)c1ccc(F)cc1)Nc1ccccc1 yielded a Time [1] of 75 min, a Time [2] of 90 min and an Activity [3] of 18.5 µM. It also gave an Activity [4] of 18.8 µM.

For CC(C(=O)SNC(=O)c1ccccc1)c1ccccc1 (stereo unspecified), the Time [1] was 60 min, the Time [2] was 70 min and the Activity [3] was 55.6 µM. The Activity [4] was 48.2 µM.

With COc1cccc(C(=O)SNC(=O)c2ccccc2)c1 the Time [1] was 55 min, the Time [2] was 80 min and the Activity [3] was 39.5 µM. It also gave an Activity [4] of 47 µM.

In the case of O=C(NSC(=O)c1ccccc1)c1ccccc1, the Activity (Mus musculus [6]) is reported as “Non-toxic”, the Time [1] is reported as 55 min and the inhibition (Mus musculus [7]) is reported as “Dose-dependent effect”. For the same compound, the Activity (H9c2 [8]) was “Toxic”, the Time [2] was 65 min and the Activity (H9c2 [9]) was “Non-toxic”. For the same compound, the Activity [3] was 51.2 µM, the Activity (H9c2 [10]) was “Non-toxic” and the Activity (H9c2 [11]) was “Active”. For the same compound, the Activity [12] was “Not Active”, the Activity [13] was “Active” and the inhibition in vivo at 0.1 mg/kg (Mus musculus [14]) was 35%. The Activity [4] was 55.8 µM and the Activity (H9c2 [15]) was “Active”.

With COc1ccc(C(=O)SNC(=O)c2ccccc2)cc1 the Time [1] was 60 min, the Activity (H9c2 [8]) was “Toxic” and the Time [2] was 65 min. The Activity (H9c2 [9]) was “Non-toxic”, the Activity [3] was 46.8 µM and the Activity (H9c2 [10]) was “Non-toxic”. For the same compound, the Activity (H9c2 [11]) was “Active”, the Activity [4] was 41.8 µM and the Activity (H9c2 [15]) was “Active”.

With N[C@@H](CS)C(=O)O the Activity (H9c2 [16]) was “inactive”.

O=C(NSC(=O)c1ccccc1)Nc1ccccc1 gave a Time [1] of 95 min, a Time [2] of 110 min and an Activity [3] of 29.9 µM. It also gave an Activity [4] of 21.5 µM.

With Cc1ccc(C(=O)SNC(=O)c2ccccc2)cc1 the Time [1] was 60 min, the Time [2] was 60 min and the Activity [3] was 39.8 µM. It also gave an Activity [4] of 45.4 µM.

In the case of O=C(N[C@@H](CS)C(=O)O)c1ccccc1, the Activity (H9c2 [5]) is reported as “inactive”.
